Source: the RNAGym collection of RNA variant scans (doi:10.1126/science.aae0568)
Fewer inactive variants are shown than the library holds.

B1: tRNA (parent)
chain: GUUCCGUUGGCGUAAUGGUAACGCGUCUCCCUCCUAAGGAGAAGACUGCGGGUUCGAGUCCCGUACGGAACG

Variants of: B1
Assay: yeast fitness relative to wild type (ratio to wild type); higher = fitter; tRNA-Arg(CCU), competitive growth, 37 C, YPD
In short: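 Variants of the tRNA-Arg(CCU) gene were chemically synthesised with a 3% per-site mutation rate across 69 sites and placed at the native genomic locus in Saccharomyces cerevisiae. Six parallel replicates of the pooled strains were competed in YPD at 37°C for 24 hours, and gene amplicons from the start and end populations were read by 100-nucleotide paired-end sequencing. Darwinian fitness relative to wild type was derived from changes in genotype frequencies. Genotypes required ≥ 100 starting reads, and estimates < 0.5 were set to 0.5.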

Variant	yeast fitness
GUUCCGUUGGCGUAGUGGUAACGCGUCUCCCUCCUAAGGAGAAGACUGAGGGUUCGAGUCCCGUACGGAACG [A15G C49A]	0.735
GUUCCGUUGGCGUAGUGGUAACGCGUCUCGCUCCUAAGGAGCCGAGUGCGGGUUCGAGUCCCGUACGGAACG [A15G C30G A42C A43C C46G]	≤ 0.5
GUUCCGUUGGCGUAGUGGUAACGCGUCUCCCUCCUAAGGAGAAGACUGCGGGUUCGAGUGCCGUACGGAACG [A15G C60G]	0.668
GUUCCGUUGGCGUAGUGGUAACGCGUCUCCCUCCUAAGGAGAAGACUGCGGGUUCGAGUACCGUACGGAACG [A15G C60A]	0.687
GUUCCGUUGGCGUAGUGGUAACGCGUCUCGCUCCUAAGGAGAAGACUGCGGGUUCGAGUCCGGUACGGAACG [A15G C30G C62G]	≤ 0.5
GUUCCGUUGGCGUAGUGGUAACGCGUCUCCUUCCUAAGGAGAAGUCUGCGGGUUCGAGUCCCGUACGGAACG [A15G C31U A45U]	0.668
GUUCCGUUGGCGUAGUGGUAACGCGUCUCCCUGCUAAGGAGAAGACUGCGAGUUCGAGUCCCGUACGGAACG [A15G C33G G51A]	0.665
GUUCCGUUGGCGUAGUGGUAACGCGUCUCGCUCCUAAGGUGCAGACUGGGGGUUCGAGUCCCGUACGGAACG [A15G C30G A40U A42C C49G]	≤ 0.5
GUUCCGUUGGCGUAGUGGUAACGCGUCUCCCUCCUAAGGAGAAGACUGAGGGUUCGAGUCCCGUACGGUACG [A15G C49A A69U]	0.579
GUUCCGUUGGCGUAGUGGUAACGCGUCUCCCUCCUAAGGAGAAGACUGCGGGUUCGAGUCCUGUACGGUACG [A15G C62U A69U]	0.934
GUUCCGUUGGCGUAGUGGUAACGCGUCUCCCUCCUAAGGAGAAGAGUGCGGGUUCGAGUCGCGUACGGAACG [A15G C46G C61G]	0.567
GUUCCGUUGGCGUAGUGGUAACGCGUCUCCCUCCUAAGGAGAAGAGUGCGGAUUCGAGUCCCGUACGGAACG [A15G C46G G52A]	0.576
GUUCCGUUGGCGUAGUGGUAACGCGUCUCUCUCCUAAGGAGAAGACUGCGGGUUCGAGUCCCGUACGGACCG [A15G C30U A70C]	0.615
GUUCCGUUGGCGUAGUGGUAACGCGUCUCCCUCUUAAGGAGGAGACUGAGGGUUCGAGUCCCGUACGGAACG [A15G C34U A42G C49A]	≤ 0.5
GUUCCGUUGGCGUAGUGGUAACGCGUCUCCCUCCUAAGGAGAAGACUGGGGGUUCCAGUCCCGUACGGAACG [A15G C49G G56C]	≤ 0.5
GUUCCGUUGGCGUAGUAGUAACGCGUCUCCCUCCUAAGGAGAAGACUGCGGGUUCGAGUCCCGUGCGGAACG [A15G G17A A65G]	≤ 0.5
GUUCCGUUGGCGUAGUGGUAACGCGUCUCCCUGCUAAGGAGAAAAGUGCGGGUUCGAGUCCCGUAUGGAACG [A15G C33G G44A C46G C66U]	≤ 0.5
GUUCCGUUGGCGUAGUGGUAACGCGUCUCCCUCCUAAGGAGAAGACUGCGGGUUCGAGUCUCGUUUGGAACG [A15G C61U A65U C66U]	≤ 0.5
GUUCCGUUGGCGUAGUGGUAACGCGUCUCGCUCCUAAGGAGAAGACUGCGGGUUCGAGUCCCGUACGAAACG [A15G C30G G68A]	≤ 0.5

Variant	yeast fitness
GUUCCGUUGGCGUAGUAGUAACGCGUCUCACUCCUAAGGAGAAGACCGCGGGUUCGAGUCCCGUACGGAACG [A15G G17A C30A U47C]	≤ 0.5
GUUCCGUUGGCGUAGUGGUAACGCGUCUCCCUCCUAAGGAGAAGAUUGCGGGUUCGAGUCGCGUACGGAACG [A15G C46U C61G]	0.581
GUUCCGUUGGCGUAGUGGUAACGCGUCUCCCUCCUAAGGAGAAGACUGCGGGUUCGAGUCGCGUACGGACCG [A15G C61G A70C]	0.639
GUUCCGUUGGCGUAGUGGUAACGCGUCUCCCUCCUAAGGAGAAGAUUGCGGGUUCGAGUCCCGUUCGGAACG [A15G C46U A65U]	0.735
GUUCCGUUGGCGUAGUAGUAACGCGUCUCCCUUCUAAGCAGAAGACUGCGGGUUCGAGUCCCGUACGGAACG [A15G G17A C33U G39C]	0.54
GUUCCGUUGGCGUAGUGGUAACGCGUCUCCCUCUUAAGGAGAACACUGCCGGUUCGAGUCCUGUACGGAACG [A15G C34U G44C G50C C62U]	≤ 0.5
GUUCCGUUGGCGUAGUGGUAACGCGUCUCCCUCCUAAGGAGAAGACUGCGGGUUCGAGUCUCGUACAGAACG [A15G C61U G67A]	0.549
GUUCCGUUGGCGUAGUGGUAACGCGUCUCGCUCCUAAGGAGAAGACUGCGGGUUCGAGUCCCGCACGGAACG [A15G C30G U64C]	≤ 0.5
GUUCCGUUGGCGUAGUGGUAACGCGUCUCACUCCUAAGGAGAAGACUGGGGGUUUGAGUCCCGUACGGAACG [A15G C30A C49G C55U]	≤ 0.5
GUUCCGUUGGCGUAGUGGUAACGCGUCUCCCUCUUAAGGAGAAGACUGAGGGUUCGAGUCCCGUACGGAACG [A15G C34U C49A]	0.6
GUUCCGUUGGCGUAGUGGUAACGCGUCUCCCUCCUAAGGAGAAGACUGCGGGUUCGAGUCCUGUACGGAACG [A15G C62U]	0.994
GUUCCGUUGGCGUAGUGGUAACGCGUCUCCCUCCUAAGGAGAAGACUGCGGGUUCGAGUCCAGUACGGAACG [A15G C62A]	0.798
GUUCCGUUGGCGUAGUAGUAACGCGUCUGCUUCCUAAGGAGAAGAAUGCGGGUUCGAGUCCCGUACGGAACG [A15G G17A C29G C31U C46A]	≤ 0.5
GUUCCGUUGGCGUAGUGGUAACGCGUCUCCCUCCUAAGGAGAAGAGUGCGGGUUCGAGUCCCGUACGGAACG [A15G C46G]	0.897
GUUCCGUUGGCGUAGUGGUAACGCGUCUCUCUCCUAAGGAGAAGACUGCGGAUUCGAGUCCCGUACGGAUCG [A15G C30U G52A A70U]	0.581
GUUCCGUUGGCGUAGUGGUAACGCGUCUCCCUCAUAAGGAGAAGACUGCGGGUUCGAGUCCCGUACGGAACG [A15G C34A]	0.811
GUUCCGUUGGCGUAGUGGUAACGCGUCUCCCUACUAAGGAGAAGACUGCGGGUACGAGUCCCGUACGGAACG [A15G C33A U54A]	≤ 0.5
GUUCCGUUGGCGUAGUGGUAACGCGUCUCCUUCCUAAGGAGAAGACGGCGGGUUCGACUCCUGUACGGAACG [A15G C31U U47G G58C C62U]	≤ 0.5
